# Experimental data published in ChEMBL document CHEMBL3994676, “Encapsulation of Mitoxantrone within Cucurbit[8]uril Decreases Toxicity and Enhances Survival in a Mouse Model of Cancer” (ACS Med Chem Lett, 2017).
# The source made the active and inactive calls. The calls are words filed in the database; no cut-off is given here.
# What was measured:
# Mus musculus [1] = assay: Toxicity in Balb/c mouse assessed as body weight loss at 3 mg/kg, iv encapsulated within cucurbit[8]uril administered twice weekly for 2 weeks; assay type: organism-based; settings: in vivo, 336 h
# Summary of the method: (§1)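 Non-tumor-bearing female Balb/c mice (9 weeks old), four per group, were dosed iv by tail vein on days 0, 3, 7 and 10. Dose was 2 mg/kg as mitoxantrone (complex adds 3 mg/kg Q[8]) in 0.9% saline vehicle. Body weight was recorded daily and expressed as mean change from baseline.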
# Mus musculus [2] = assay: Toxicity in Balb/c mouse implanted with mouse 4T1.2 cells assessed as body weight loss at 3 mg/kg, iv encapsulated within cucurbit[8]uril administered twice weekly for 2 weeks; assay type: organism-based; settings: in vivo, 336 h
# Summary of the method: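 Mice bore orthotopic 4T1.2 mammary fat pad tumors, with treatment begun on day 8. Dosing was iv twice weekly for 2 weeks at 2 mg/kg mitoxantrone plus 3 mg/kg Q[8], in saline vehicle. Body weight was monitored. Culling at >20% weight loss, tumor >1500 mm3, or metastatic distress.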
# Mus musculus [3] = assay: Toxicity in Balb/c mouse assessed as body weight loss at 2 mg/kg, iv administered twice weekly for 2 weeks relative to control; assay type: organism-based; settings: in vivo, 336 h; summary of the method: as §1
# [4] = Drug uptake in mouse 4T1.2 cell at 5 uM after 4 hrs by laser scanning confocal microscopic method
# 4T1.2 [5] = assay: Antitumor activity against mouse 4T1.2 cells implanted in Balb/c mouse assessed as tumor growth inhibition at 3 mg/kg, iv encapsulated within cucurbit[8]uril administered twice weekly for 2 weeks; assay type: functional, organism-based
# Summary of the method: (§2)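 Female Balb/c mice given 1 × 105 4T1.2 cells into the fourth mammary fat pad. Dosing started once tumors were palpable on day 8. Dosed iv by tail vein twice weekly for 2 weeks, 2 mg/kg as mitoxantrone (complex adds 3 mg/kg Q[8]), in 0.9% saline vehicle. Primary tumors measured with digital calipers. Groups n = 10–11. One-way ANOVA against vehicle.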
# 4T1.2 [6] = assay: Growth inhibition of mouse 4T1.2 cells up to 20000 nM after 48 hrs by MTT assay; assay type: functional, cell-based
# [7] = Drug uptake in mouse 4T1.2 cell at 5 uM encapsulated within cucurbit[8]uril after 4 hrs by laser scanning confocal microscopic method
# [8] = Drug uptake in mouse 4T1.2 cell lysosomes at 5 uM encapsulated within cucurbit[8]uril after 20 mins by LysoTracker Green staining based laser scanning confocal microscopic method; assay type: ADME, Lysosome
# 4T1.2 [9] = assay: Growth inhibition of mouse 4T1.2 cells up to 20000 nM encapsulated within cucurbit[8]uril after 48 hrs by MTT assay; assay type: functional, cell-based
# 4T1.2 [10] = assay: Antitumor activity against mouse 4T1.2 cells implanted in Balb/c mouse assessed as mouse survival time at 3 mg/kg, iv encapsulated within cucurbit[8]uril administered twice weekly for 2 weeks measured up to 33 days; assay type: functional
# Summary of the method: (§3)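 Female Balb/c mice given 1 × 10^5 4T1.2 cells into the fourth mammary fat pad. Treatment started on day 8 once tumours were palpable: 2 mg/kg mitoxantrone-equivalent (complex formulation also 3 mg/kg Q[8]) or 0.9% saline vehicle, by tail-vein iv, twice weekly for 2 weeks. Monitored to day 33. Culled at >20% weight loss, tumour >1500 mm3 or metastatic distress. Kaplan–Meier analysis with log-rank test.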
# 4T1.2 [11] = assay: Antitumor activity against mouse 4T1.2 cells implanted in Balb/c mouse assessed as tumor growth inhibition at 2 mg/kg, iv administered twice weekly for 2 weeks; assay type: functional, organism-based; summary of the method: as §2
# 4T1.2 [12] = assay: Antitumor activity against mouse 4T1.2 cells implanted in Balb/c mouse assessed as mouse survival rate at 2 mg/kg, iv administered twice weekly for 2 weeks measured up to 33 days (rvb = 30%); assay type: functional; settings: 4T1.2, iv; summary of the method: as §3
smiles,measurement,setting,value
O=C1c2c(O)ccc(O)c2C(=O)c2c(NCCNCCO)ccc(NCCNCCO)c21 [MITOXANTRONE],Activity,Mus musculus [1],Non-Toxic
same,Activity,Mus musculus [2],Non-Toxic
same,Activity,Mus musculus [3],15%
same,Drug uptake,[4],Active
same,TGI,4T1.2 [5],Active
same,growth inhibition (GI),4T1.2 [6],Active
same,Drug uptake,[7],Active
same,Drug uptake,[8],Active
same,growth inhibition (GI),4T1.2 [9],Active
same,Survival,4T1.2 [10],26 days
same,TGI,4T1.2 [11],Active
same,survival at 2 mg/kg,4T1.2 [12],60%
